Assay results taken from ChEMBL document CHEMBL4699548, “Ultrasound assisted synthesis of tetrazole based pyrazolines and isoxazolines as potent anticancer agents via inhibition of tubulin polymerization” (Bioorg Med Chem Lett, 2020).
Calls of active or inactive are those of the source. The rule behind the calls is not given here.

Legend:
MCF7 = assay: Cytotoxicity against human MCF7 cells assessed as reduction in cell viability by MTT assay; format: functional, cell-based
Tubulin = assay: Inhibition of tubulin polymerization in human A549 cells assessed as decrease in polymerized fraction of tubulin content after 48 hrs by western blot analysis; format: cell-based
Method in brief: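 A549 cells exposed to test agents at 1 μM for 48 h. Soluble and polymerized tubulin fractions were collected separately and tubulin levels in each were detected by western blot.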

Tubulin (Homo sapiens) [1] = target: T1, Tubulin (Homo sapiens) (UniProt P68371+Q9H4B7+P0DPH7+P68366+Q13509+Q71U36+P04350+Q3ZCM7+P07437+P68363+Q9BQE3+Q6PEY2+Q13885+Q9BVA1+Q9BUF5); assay: Inhibition of tubulin polymerization in human A549 cells assessed as increase in soluble fraction of tubulin at 1 uM measured after 48 hrs by western blot analysis; format: cell-based
Method in brief: (§1)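 A549 cells exposed to test agents at 1 μM for 48 h. Combretastatin A-4 (1 μM) run in parallel as positive control and DMSO as negative control. Soluble and polymerized tubulin fractions were collected separately and tubulin levels in each were detected by western blot.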

HepG2 = assay: Cytotoxicity against human HepG2 cells assessed as reduction in cell viability by MTT assay; format: functional, cell-based
Tubulin (Homo sapiens) [2] = target: T1, Tubulin (Homo sapiens); assay: Inhibition of tubulin polymerization in human A549 cells assessed as decrease in polymerized fraction of tubulin content at 1 uM after 48 hrs by Western blot analysis relative to control; format: cell-based; method in brief: as §1
A549 = assay: Cytotoxicity against human A549 cells assessed as reduction in cell viability by MTT assay; format: functional, cell-based

Row | Structure (SMILES) | IC50 (MCF7) [µM] | IC50 (Tubulin) [µM] | inhibition (Tubulin (Homo sapiens) [1]) | IC50 (HepG2) [µM] | inhibition (Tubulin (Homo sapiens) [2]) [%] | IC50 (A549) [µM]
1 | COc1cc(C2=NNC(c3ccc(Cl)cc3)C2)ccc1OCc1nnn[nH]1 (configuration not stated) | 1.04 | 2.94 | Active | 0.96 | 62.6 | 1.11
2 | COc1cc(C2=NOC(c3ccc(O)cc3)C2)ccc1OCc1nnn[nH]1 (configuration not stated) | 25 | – | – | 6.25 | – | 3.12
3 | COc1cc(C2=NOC(c3ccc(F)cc3)C2)ccc1OCc1nnn[nH]1 (configuration not stated) | 3.12 | – | – | 3.12 | – | 3.12
4 | COc1ccc(C2CC(c3ccc(OCc4nnn[nH]4)c(OC)c3)=NO2)cc1OC (configuration not stated) | 25 | – | – | 3.12 | – | 12.5
5 | COc1cc(C2=NOC(c3ccc(C)cc3)C2)ccc1OCc1nnn[nH]1 (configuration not stated) | 12.5 | – | – | 6.25 | – | 0.78
6 | COc1cc(C2=NNC(c3ccc(O)cc3)C2)ccc1OCc1nnn[nH]1 (configuration not stated) | 1.94 | – | – | 2.02 | – | 1.16
7 | COc1cc(C2=NNC(c3cccc(O)c3)C2)ccc1OCc1nnn[nH]1 (configuration not stated) | 2.16 | – | – | 2.88 | – | 2.24
8 | COc1ccc(C2CC(c3ccc(OCc4nnn[nH]4)c(OC)c3)=NO2)cc1 (configuration not stated) | 12.5 | – | – | 12.5 | – | 6.25
9 | COc1ccc(/C=C\c2cc(OC)c(OC)c(OC)c2)cc1O [COMBRETASTATIN A4] | 0.04 | – | – | 0.009 | – | 0.05
10 | COc1cc(C2=NOC(c3ccc(Cl)cc3)C2)ccc1OCc1nnn[nH]1 (configuration not stated) | 6.25 | – | – | 12.5 | – | 6.25
11 | COc1cc(C2=NNC(c3ccc(F)cc3)C2)ccc1OCc1nnn[nH]1 (configuration not stated) | 0.92 | 2.16 | Active | 0.85 | 65.4 | 0.94
12 | COc1cc(C2=NNC(c3ccc(C)cc3)C2)ccc1OCc1nnn[nH]1 (configuration not stated) | 1.76 | – | – | 1.08 | – | 0.99
13 | COc1cc(C2=NOC(c3cccc(O)c3)C2)ccc1OCc1nnn[nH]1 (configuration not stated) | 6.25 | – | – | 1.56 | – | 25
14 | COc1cc(C2=NNC(c3ccccc3)C2)ccc1OCc1nnn[nH]1 (configuration not stated) | 3.16 | – | – | 3.15 | – | 2.98
15 | COc1ccc(C2CC(c3ccc(OCc4nnn[nH]4)c(OC)c3)=NN2)cc1 (configuration not stated) | 3.1 | – | – | 2.98 | – | 3.12
16 | COc1ccc(C2CC(c3ccc(OCc4nnn[nH]4)c(OC)c3)=NN2)cc1OC (configuration not stated) | 2.94 | – | – | 3.06 | – | 2.82
17 | COc1cc(C2=NOC(c3ccccc3)C2)ccc1OCc1nnn[nH]1 (configuration not stated) | 12.5 | – | – | 6.25 | – | 6.25
